Experimental findings from article PMC9020136 (Science (New York, N.Y.), 2022) are described below.

The test system of one assay is Bacilus subtilis. The assay can be described thus: MIC, broth-microdilution method. Format: cell-based. On the technique in general: In broth dilution the organism is exposed to a series of concentrations in liquid medium.
In a further assay the test system is bacterial membranes. The experiment in a line: Membrane permeabilization, influx of viability stain SYTOX Green. Format: cell-based, B. subtilis. The settings on record: concentration twice the MIC value. A digest of the protocol:
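Live B. subtilis cells imaged over time by confocal microscopy after exposure to a lethal level of test compound. SYTOX Green was used as a viability stain, with its entry into cells read as membrane permeabilization.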

For (−)-Himastatin [(−)-himastatin (1)], the MIC in the assay on Bacilus subtilis is on record as 1 µg/mL. Also, the “time to permeabilization of bacterial membranes” value with bacterial membranes was no more than 30 min.

For orientation: MIC means the lowest concentration that inhibits growth of the organism. Low values mean inhibition by little substance, high ones a need for much substance.
